Experimental data taken from article PMC11223151 (ACS Omega, 2024).
In brackets after ≈: the same amount, converted by molar mass.

Assays:
Format in all cases: cell-based
[1] = test system: human lymphocytes; test: Comet assay
Method in brief: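 Freshly isolated human lymphocytes from fresh blood were exposed to test compound at 40–0.078 μg/mL. Controls were 20% DMSO (positive) and normal saline (negative). Cells in low-melting agarose went onto slides precoated with normal-melting agarose, then cold lysis overnight, alkaline unwinding at pH >13, and electrophoresis for 30 min at 300 mA, 24 V. Slides were neutralised at pH 7.5 and ethidium bromide-stained. Tail length and head diameter were scored by fluorescence microscopy, damage index by formula, reported as mean ± SD of 3–5 experiments.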

[2] = test system: MCF-7 cell line; test: MTT assay, anticancer activity on MCF-7 cell line; details: Homo sapiens, MCF7, 48 h
[3] = test system: Vero cell line; test: MTT assay, cytotoxicity on Vero; details: Chlorocebus sabaeus, 48 h, read-out: IC50 Vero cell line

C[S+](C)[O-] [20% DMSO, Dimethyl sulfoxide]
damage index ([1]; positive control, 20%): 45
fragmentation % ([1]; positive control, 20%): 100%
genetic damage index ([1]; positive control, 20%): 1.8

COc1cc(/C=C/C(=O)CC(=O)/C=C/c2ccc(O)c(OC)c2)ccc1O [curcumin]
IC50 ([2]; read-out: IC50 MCF7 cell line): 11.5 µg/mL (≈ 31.1 µM)
inhibition at 40 µg/mL ([2]; read-out: percentage inhibition against MCF7 cell line): 64%
damage index ([1]; 0.078 μg/mL): 0
fragmentation % ([1]; 0.078 μg/mL): 0%
genetic damage index ([1]; 0.078 μg/mL): 0
mean tail length n = 25 ([1]; 0.078 μg/mL): 0.36 ± 0.47
damage index ([1]; 0.156 μg/mL): 0
fragmentation % ([1]; 0.156 μg/mL): 0%
genetic damage index ([1]; 0.156 μg/mL): 0
mean tail length n = 25 ([1]; 0.156 μg/mL): 0.46 ± 0.38
damage index ([1]; 0.3125 μg/mL): 0
fragmentation % ([1]; 0.3125 μg/mL): 0%
genetic damage index ([1]; 0.3125 μg/mL): 0
mean tail length n = 25 ([1]; 0.3125 μg/mL): 0.57 ± 0.22
damage index ([1]; 0.625 μg/mL): 0
fragmentation % ([1]; 0.625 μg/mL): 0%
genetic damage index ([1]; 0.625 μg/mL): 0
mean tail length n = 25 ([1]; 0.625 μg/mL): 0.54 ± 0.28
damage index ([1]; 1.25 μg/mL): 0
fragmentation % ([1]; 1.25 μg/mL): 0%
genetic damage index ([1]; 1.25 μg/mL): 0
mean tail length n = 25 ([1]; 1.25 μg/mL): 0.68 ± 0.35
damage index ([1]; 2.5 μg/mL): 0
fragmentation % ([1]; 2.5 μg/mL): 0%
genetic damage index ([1]; 2.5 μg/mL): 0
mean tail length n = 25 ([1]; 2.5 μg/mL): 0.68 ± 0.74
damage index ([1]; 5 μg/mL): 0
fragmentation % ([1]; 5 μg/mL): 0%
genetic damage index ([1]; 5 μg/mL): 0
mean tail length n = 25 ([1]; 5 μg/mL): 1.14 ± 0.72
damage index ([1]; 10 μg/mL): 1
fragmentation % ([1]; 10 μg/mL): 4%
genetic damage index ([1]; 10 μg/mL): 0.04
mean tail length n = 25 ([1]; 10 μg/mL): 1.28 ± 0.28
damage index ([1]; 20 μg/mL): 2
fragmentation % ([1]; 20 μg/mL): 8%
genetic damage index ([1]; 20 μg/mL): 0.08
mean tail length n = 25 ([1]; 20 μg/mL): 1.31 ± 0.74
damage index ([1]; 40 μg/mL): 3
fragmentation % ([1]; 40 μg/mL): 12%
genetic damage index ([1]; 40 μg/mL): 0.12
mean tail length n = 25 ([1]; 40 μg/mL): 1.86 ± 0.73
IC50 [3]: 23.2 µg/mL (≈ 63 µM)
